# TDP2 absorb – TDP2 (human) inhibition, absorbance primary screen; 370,000 compounds, 0.34% hits; AID 720702; recombinant TDP2, T5PNP hydrolysis, p-nitrophenol absorbance 415 nm; inhibition, % at 12.8 µM;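 active = inhibition above the mean of all tested compounds plus 3 SD, set per campaign, cut at about 25% in these data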;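 note: 0% = DMSO with enzyme and 100% = buffer with substrate but no TDP2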
# Target sequence (O95551 whole entry, looked up): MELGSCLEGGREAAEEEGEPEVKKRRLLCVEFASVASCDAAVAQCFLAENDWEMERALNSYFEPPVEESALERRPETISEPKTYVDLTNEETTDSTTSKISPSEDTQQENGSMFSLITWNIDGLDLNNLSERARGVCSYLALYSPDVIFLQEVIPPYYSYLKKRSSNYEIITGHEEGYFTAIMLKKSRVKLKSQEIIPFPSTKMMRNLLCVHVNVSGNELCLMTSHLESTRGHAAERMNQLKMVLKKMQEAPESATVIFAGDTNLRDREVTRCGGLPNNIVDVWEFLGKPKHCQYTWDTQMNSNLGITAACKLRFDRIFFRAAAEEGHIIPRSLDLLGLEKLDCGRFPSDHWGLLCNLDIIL
#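 Assay system: Recombinant human TDP2 | Quantity: 120 nM TDP2 per well | Incubation: 2 h at 37 °C | Signal: Epi absorbance | Evaluation: Percent inhibition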
# PP5 primary – blocks human protein phosphatase 5 activity; P53041; purified PP5c, OMFP substrate fluorescence; inhibition, % at 6.7 µM; 320,000 compounds, 0.18% hits; AID 1987;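 active = inhibition above the campaign's mean inhibition across all tested compounds plus 3 SD, cut at about 9.5% in these data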;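 note: 0% = DMSO only and 100% = 100 µM cantharidin control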
# Apaf-1 inh – inhibitors of human Apaf-1 apoptosome | reconstituted apoptosome caspase-3 activity, DEVD-Rh110 fluorescence | inhibition, % at 20 µM | 330,000 compounds, 0.71% hits | AID 489030; active = inhibition of at least 40% at 20 µM;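 note: plate controls were DMSO wells for no effect and DEVD-CHO caspase inhibitor wells for full effect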
#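 Material: reconstituted apoptosome with Apaf-1, cytochrome c, caspase-9, procaspase-3, dATP. Technique: Rh110 fluorescence intensity. Buffer or medium: pH 7.5 Hepes buffer with CHAPS, BSA, DTT. Times: 30 min plus 50 min, RT.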
# GSTO1 inh – GSTO1 inhibition, counter-screen for RBBP9 inhibitors | recombinant GSTO1, activity-based probe fluorescence polarization | inhibition, % at 5.96 µM | 300,000 compounds, 1.1% hits | P78417;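 active = inhibition above the campaign mean inhibition plus 3 SD, cut at about 35% in these data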;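 note: 0% = GSTO1-1 with DMSO and 100% = wells lacking GSTO1-1 enzyme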
# Target sequence (P78417 whole entry, looked up): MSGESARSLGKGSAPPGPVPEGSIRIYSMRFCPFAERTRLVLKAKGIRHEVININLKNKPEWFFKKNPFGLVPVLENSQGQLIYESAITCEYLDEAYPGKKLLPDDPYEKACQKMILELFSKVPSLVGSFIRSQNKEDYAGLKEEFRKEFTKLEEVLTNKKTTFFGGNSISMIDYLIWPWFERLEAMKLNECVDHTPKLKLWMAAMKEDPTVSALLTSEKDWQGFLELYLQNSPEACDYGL
# PP1 inh – PP1-alpha (human) inhibition in PP5 counter-screen. P62136. purified PP1alpha, OMFP fluorescence. inhibition, % at 6.7 µM. 320,000 compounds, 0.9% hits;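 active = inhibition above the mean inhibition of all tested compounds plus 3 SD, computed separately for each screening campaign, cut at about 15% in these data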
# Apaf-1 inh conf – confirmation of Apaf-1 inhibitors | shares compounds with Apaf-1 inh | 1,800 compounds, 25% hits | inhibition, % at 20 µM | AID 504614 | reconstituted apoptosome, caspase-3 DEVD-Rh110 fluorescence;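 active = mean inhibition of at least 40% at 20 µM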;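 note: plate controls were DMSO wells for no effect and DEVD-CHO caspase inhibitor control wells for full effect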
# Rh110 interf inh – interferes with Rh110 fluorescence, flagging false Apaf-1 inhibitors | 1,800 tested, under 10 active | activation (fluorescence interference), % at 20 µM | shares compounds with Apaf-1 inh | Rh110 fluorescence interference, quenched caspase reaction | AID 504615;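 active = signal rise of 40% or more at 20 µM, treated as a fluorescence artifact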
# Fluor interf inh – counter-screen for Apaf-1 inhibitors: fluorescence interference, dose response; AID 588538; 460 tested, under 10 active; IC50, µM; fluorescence interference counterscreen, Apaf-1 assay format; shares compounds with Apaf-1 inh; call rule not given here
# Numbers without * were called inactive; . = not tested or not shown. An excerpt weighted towards active compounds, which were near 2.1% of everything screened.
SMILES,TDP2 absorb,PP5 primary,Apaf-1 inh,GSTO1 inh,PP1 inh,Apaf-1 inh conf,Rh110 interf inh,others
COc1cc(OC)c2c(-c3cccc(-c4ccc(CO)cc4)c3)cc(=O)oc2c1,.,.,42*,.,.,36,2,
COCCN(C(=O)CSc1nc(N)cc(=O)[nH]1)c1c(N)n(Cc2ccccc2)c(=O)[nH]c1=O,9,0,45*,3,-3,2,4,
COC(=O)[C@]12C[C@H](CC(=O)NCc3ccccc3)C(=O)N(Cc3ccc(Cl)cc3Cl)C1=C[C@H](C(C)(C)C)O[C@@H]2C,-11,.,.,.,.,.,.,
COC(=O)C1CN(CCO)CCS(=O)(=O)N1Cc1cn(Cc2ccc(C)cc2)nn1 (centres undefined),1,.,.,.,.,.,.,
Cc1cc(C(=O)COc2cccc3cccnc23)c(C)n1C,9,-3,53*,26,4,16,13,
O=C(NC1CC2CCCC(C1)N2S(=O)(=O)c1ccccc1)c1ccco1 (centres undefined),-3,0,42*,-1,-1,2,5,
CC1(C)OC(C)(C)/C(=C/Nc2ccc(O)cc2)C1=O,11,-1,48*,25,-1,14,-3,
Cc1cc(Oc2cccnc2)ccc1NC(=O)Cc1cn(C)c2ccccc12,0,.,.,.,.,.,.,
CCOC(=O)c1c(NC(=O)c2cccs2)sc(C)c1CC,-2,-1,51*,3,-3,13,9,
O=S(=O)(Nc1cccc(-c2ccc(N3CCCCCC3)nn2)c1)c1ccccc1F,7,0,16,-1,1,.,.,
CCOC(=O)C1CCN(C(=O)C(C)(C)NC(=O)Nc2ccc(OC)c(Cl)c2)CC1,0,.,.,.,.,.,.,
O=C(NCCCn1ccnc1)c1noc2c1CCc1ccccc1-2,23,0,47*,29,-3,40,2,
Fc1cccc(NC(=S)Nc2cccnc2)c1,9,-3,-6,-5,-4,.,.,
CC(=O)NC1=C(NC2CCS(=O)(=O)C2)C(=O)c2ccccc2C1=O (centres undefined),19,1,41*,31,-1,21,-6,
O=C(NCc1ccco1)Nc1ccc2nsnc2c1,-5,3,59*,5,7,4,4,
Cc1ccc(S(=O)(=O)N2C[C@H]3[C@H]4C(=O)N(Cc5ccccc5)C(=O)[C@H]4CC(=O)[C@H]3[C@@H]2c2cccc3ccccc23)cc1,1,.,.,.,.,.,.,
CCC(CO)Oc1cc(NCc2ccncc2)c2ncn(C(C)C)c2c1 (centres undefined),10,.,41*,.,.,17,-393,
COc1ccc(CN(C)C(=O)Cc2ccc(OC)c(S(=O)(=O)N3CCOCC3)c2)cc1OC,-5,1,60*,.,-2,34,-2,
COc1ccccc1-c1c(C#N)c(N)nc2c1CCc1ccccc1-2,-6,5,96*,18,0,28,8,
COc1ccc(-c2cccc(C3CC=CC4C3C(=O)N(Cc3ccccc3)C4c3ccc4ccccc4c3)c2)cc1 (centres undefined),-15,1,12,1,12,.,.,
CC(=O)Nc1ccc2nc3ccccc3nc2c1,-1,1,50*,11,-4,9,2,
CN(C)CCCNC(=O)C[C@H]1C[C@H](C(=O)N2CCOCC2)[C@@]2(CCC3CCCC3)c3[nH]c4cc(-c5ccco5)ccc4c3CCN2C1=O,6,.,67*,.,.,28,3,
CCN(CC)Cc1c(C(=O)N/N=C/c2cccnc2)nnn1-c1nonc1N,-12,-1,6,7,-3,.,.,
CCC1CCCCN1C(=O)COc1ccc(N(C)S(=O)(=O)c2ccc(C)cc2)cc1 (centres undefined),-10,2,51*,-1,0,35,3,
Cc1ccc(C)c(S(=O)(=O)C(C#N)c2nc3ccccc3nc2N2CCOCC2)c1 (centres undefined),2,4,25,7,-3,.,.,
SMILES,TDP2 absorb,PP5 primary,Apaf-1 inh,GSTO1 inh,PP1 inh,Apaf-1 inh conf,Rh110 interf inh,others
C[C@@H]1CN([C@@H](C)CO)C(=O)CCCn2cc(nn2)CO[C@H]1CN(C)C(=O)C1CC1,0,.,.,.,.,.,.,
O=C(CSc1nc2ccccc2nc1N1CCCCC1)N1CCN(S(=O)(=O)c2ccccc2)CC1,-10,.,.,.,.,.,.,
CC(C)(C)CCNc1nc(-c2ccccn2)nnc1-c1ccccc1,13,.,.,.,.,.,.,
COCCn1c(SCC(=O)NNC(=O)c2cc(Cl)ccc2OC)nnc1-c1ccncc1,2,-1,49*,.,-3,36,11,
COc1ccc(-c2c(C#Cc3ccc(N(C)C)cc3)c3ccccc3n2C)cc1,7,.,57*,.,.,17,5,
CCN1CCN(Cc2ccc(OC)c(OCc3ccccc3)c2)CC1,6,1,-9,-2,0,.,.,
COc1cccc(C(=O)Nc2cccc(NC(=O)c3ccccc3Cl)c2)c1,0,2,8,-2,4,.,.,
COc1ccc(-n2c(SCC(=O)Nc3cc(C)c(NC(=O)c4ccccc4)cc3OC)nnc2-c2cccnc2)cc1,1,.,.,.,.,.,.,
COC(CNC(=O)c1ccc2c3c(onc13)-c1ccccc1C2=O)OC,4,3,73*,34,1,57*,10,Fluor interf inh=>100
